In PubChem BioAssay AID504490 (NMMLSC, 2011):
Hit rate of the full screen: of about 340,000 compounds, about 1,100 (0.32%) were called active.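 The calls were made as follows: active = inhibition above a set limit, near 3 SD of compounds lacking own fluorescence (cut at about 54% in these data); inactive = the rest.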 This excerpt belongs to a sample that is enriched for actives.

test system: beta-arrestin 1 C-terminal peptide binding to AP2 beta2-adaptin appendage (human); assay: inhibitors of beta-arrestin/AP2 binding, primary screen, biochemical, GPCR trafficking, flow cytometry (AID 504490); conditions: FITC-arrestin peptide / GST-AP2 beads, at 10 µM, hits give high values, AP2 beta2 appendage carries R879A mutation;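 also: plate controls were DMSO wells for no effect and 5 µM unlabelled arrestin peptide for full effect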
Outline: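 System: GST-tagged AP2 beta2-adaptin appendage (R879A) on 4 µm glutathione beads / Reagent: FITC-arrestin peptide, 50 nM / Detection: HyperCyt-sampled flow cytometry, FL1 channel, ex 488/em 535 nm / Timing: 12 min plus 1 h, RT / Buffer or medium: PBS plus Tween 20 (0.05%) and BSA (0.1%)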

Structure (SMILES)	inhibition
COc1cccc(-n2c(SCC(=O)NC3CCS(=O)(=O)C3)nc3ccccc3c2=O)c1 (stereo not drawn)	-2.41% (inactive)
NS(=O)(=O)c1ccc(CNC(=O)c2cccc(Oc3ccccc3)c2)cc1	10.4% (inactive)
CCOC(=O)N1CCN(C(=O)CNC(=O)Cc2ccc(Cl)cc2)CC1	87.5% (active)
COc1cccc(/C=C2/SC(=S)N(CC(=O)NC3C=CS(=O)(=O)C3)C2=O)c1 (stereo not drawn)	-14% (inactive)
Brc1ccccc1C1N=C(c2ccccc2)NO1 (stereo not drawn)	-3.82% (inactive)
CC(C)Nc1ncnc2c1nnn2Cc1ccccc1	-0.65% (inactive)
COc1ccc(C(=O)Nc2ccc(-n3nncc3C(C)(C)C)cc2)cc1	-18.4% (inactive)
O=C1NC(=O)C(CCc2ccccc2)(c2ccccc2)N1 (stereo not drawn)	-9.95% (inactive)
COc1ccccc1CNC(=O)COC(=O)c1cccs1	-6.34% (inactive)
Cc1ccc(NS(=O)(=O)c2cn(C)c(=O)n(C)c2=O)c(C)c1	-3.22% (inactive)
O=C(CCCNS(=O)(=O)c1cccc2nsnc12)NCCN1CCN(c2ccccc2F)CC1	5.08% (inactive)
CCOc1ccc(-c2nnc(-c3ccco3)o2)cc1	55% (active)
NS(=O)(=O)c1ccc2nc(NC(=O)C3=COCCO3)sc2c1	58.1% (active)
Cc1cccc(NC(=O)c2ccc([N+](=O)[O-])o2)c1	5.65% (inactive)
CCOC(=O)C(CO)NC(=O)C1(NC(C)=O)CCCC1 (stereo not drawn)	2.61% (inactive)
Cc1c(C(=O)NNC(=O)c2ccncc2)oc2ccccc12	-2.61% (inactive)
Cn1cc(CCC(=O)N2CCCC(C(=O)c3ccc(C(C)(C)C)cc3)C2)cn1 (stereo not drawn)	5.89% (inactive)
Cc1ccc(NC(=S)Nc2ccc(F)cc2)cc1	2.86% (inactive)
CCOC(=O)N1CCN(C(=O)C(C)NC(=O)c2ccco2)CC1 (stereo not drawn)	47.5% (inactive)
COc1ccc(-c2[nH]ncc2CN(C)Cc2c(C)n[nH]c2C)c(OC)c1	6.55% (inactive)
Cc1cccc(NC(=S)NC(=O)c2ccc(Br)o2)c1	61.8% (active)
COc1cc2c(cc1NC(=O)COC(=O)/C=C/c1ccccc1)oc1ccccc12	105% (active)
CC(=O)OC1CCC2C3CCC4=C(CC(F)C(=O)C4)C3CCC12C (stereo not drawn)	-26.5% (inactive)
CCOC(=O)c1ccc(NC(=S)N2CCN(c3ccccn3)CC2)cc1	-3.13% (inactive)

Structure (SMILES)	inhibition
COc1ccc(OCC(=O)NN2Cc3ccccc3C2=N)cc1	10.9% (inactive)
O=C1C(Cl)=C(Oc2ccccc2)C(=O)c2ccccc21	55.1% (active)
C=CC(=O)Nc1ccc(Nc2ccnc(Nc3ccc(N4CCN(C)CC4)cc3)n2)cc1	55.9% (active)
O=C(C1CCCO1)N1CCN(S(=O)(=O)c2ccc(Br)cc2)CC1 (stereo not drawn)	54.4% (active)
COc1ccc(CCNc2ncnc3c2nnn3Cc2ccccc2)cc1	56% (active)
Cc1cccn2c(=O)c(/C=C(\C#N)S(=O)(=O)c3ccc(Cl)cc3)c(N3CCC(C(N)=O)CC3)nc12	3.53% (inactive)
CC(=O)N(C1=C(Cl)C(=O)c2ccccc2C1=O)c1ccc(C(=O)O)cc1	64.7% (active)
NC(=O)C1CCN(C(=O)CC2C(=O)NCCN2Cc2cccc(Oc3ccccc3)c2)CC1 (stereo not drawn)	68.5% (active)
Cn1c(N)c(C(=O)COC(=O)c2ccc3ccccc3c2)c(=O)n(C)c1=O	7.54% (inactive)
Cc1cccc(Oc2c([N+](=O)[O-])c(=O)n(C)c3ccccc23)c1	8.99% (inactive)
Cc1cc(C)cc(C(=O)NC(=S)Nc2ccc3[nH]c(=O)[nH]c3c2)c1	10.9% (inactive)
CC(NC(=O)C(=O)N/N=C/c1ccc(Cl)cc1)c1ccccc1 (stereo not drawn)	6.57% (inactive)
Cc1ccc2nsnc2c1S(=O)(=O)N1CCCC1C(=O)O (stereo not drawn)	19.9% (inactive)
CC(C)[C@H](NC(=O)N1CCn2c1nc1ccccc12)C(=O)NC1CC1	35.9% (inactive)
CC1CN(CC(=O)NC(C)c2ccccc2)CC(C)O1 (stereo not drawn)	0.77% (inactive)
COc1ccc(/C=C2\SC(=S)N(CCC(=O)Nc3ccccn3)C2=O)cc1OC	73.7% (active)
COc1ccc(CNCCCn2cnc3c(OCc4ccccc4)ncnc32)cc1	3.96% (inactive)
O=C(NNc1cc(Cl)cc(Cl)c1)c1c(F)cccc1Cl	-11.9% (inactive)
COc1cc(/C=C/C(=O)OCC(=O)c2ccccc2)cc(OC)c1OC	10% (inactive)
N#Cc1c(N)n(CCOC(=O)c2ccc(Cl)cc2)c2nc3ccccc3nc12	3.34% (inactive)
O=C(CCNC(=O)c1ccccc1Cl)NCc1ccco1	-2.42% (inactive)
CN1C(=O)/C(=C/c2ccco2)SC1=Nc1cccc(C(=O)O)c1	62.3% (active)
O=C(NCc1ccco1)c1ccc(CS(=O)(=O)Cc2ccc(F)cc2)o1	97% (active)
c1ccc(CC2CCN(c3nc4ccccc4n4cnnc34)CC2)cc1	-7.81% (inactive)

Structure (SMILES)	inhibition
Cc1ccc(C)c(NC(=S)NNC(=S)Nc2ccc(C(C)C)cc2)c1	60.6% (active)
Cc1ccc2[nH]cc(CCNC(=O)c3ccc([N+](=O)[O-])cc3)c2c1	5.19% (inactive)
S=C(Nc1cccnc1)Nc1ccccn1	3.47% (inactive)
CCOc1ccc(/C=N/OCC(=O)NCc2cccs2)cc1	-13.4% (inactive)
Cn1cnnc1Sc1ccc(CN2CCN(C3CCCC3)C(CCO)C2)o1 (stereo not drawn)	-10.1% (inactive)
O=C(CC12CC3CC(CC(C3)C1)C2)NCc1ccco1	5.06% (inactive)
COC(=O)c1cc(NC(=O)c2nn(C)c(=O)c3ccccc23)cc(C(=O)OC)c1	66.5% (active)
CC(=O)c1cccc(NC(=O)[C@@H](NC(N)=O)C(C)C)c1	15.6% (inactive)
CCc1cccc2c(C=C(C#N)C#N)cn(CC(=O)N3CCCCC3)c12	9.35% (inactive)
COc1ccc(-n2ncc3c2CC(C)(C)CC3NC(=O)CCc2c(C)noc2C)cc1 (stereo not drawn)	5.75% (inactive)
CCOc1ccc(C(=O)NC2CCN(S(=O)(=O)CC)CC2)cc1	2.75% (inactive)
O=S(=O)(/N=C(/Nc1ccccn1)c1ccccc1)c1ccc(Cl)cc1	2.67% (inactive)
COc1cc2c(cc1OC)C(c1ccccc1Br)NC(=O)C2 (stereo not drawn)	-7.73% (inactive)
O=C(O)c1ccccc1NC(=S)NC(NC(=O)c1ccccc1[N+](=O)[O-])C(Cl)(Cl)Cl (stereo not drawn)	0.7% (inactive)
N#CCSc1nn(-c2ccc(F)cc2)c(=S)s1	1.03% (inactive)
O=C1N(Cc2ccc3c(c2)OCO3)c2ccccc2C1(O)c1c[nH]c2ccccc12 (stereo not drawn)	2.95% (inactive)
N#Cc1ccc(-c2ccc(Cl)cc2)nc1Oc1ccc(F)cc1	-5.52% (inactive)
COc1cccc(CN2CCNC(=O)C2CC(=O)N(C)CCc2ccccn2)c1 (stereo not drawn)	-2.95% (inactive)
C=CCO/N=C(\C)c1c(O)c(C)c(-c2ccccc2)n(-c2ccccc2)c1=O	32.4% (inactive)
CC(C)(C)OC(=O)N1CCC(NC(=O)c2[nH]cnc2C(=O)N[C@@H](Cc2ccccc2)C(=O)OCc2ccccc2)CC1	9.22% (inactive)
CC(NC(=O)c1cc2cc(Cl)ccc2oc1=N)c1ccccc1 (stereo not drawn)	56% (active)
CC(Oc1ccccc1)C(=O)NN1Cc2ccccc2C1=N (stereo not drawn)	59.1% (active)
Cc1ccc(C2(C)NC(=O)N(CC(=O)Nc3ccccc3C(=O)N3CCCCC3)C2=O)cc1 (stereo not drawn)	56.8% (active)
Cc1ccc(C2(C)NC(=O)N(CC(=O)N3CC(=O)Nc4ccccc43)C2=O)cc1 (stereo not drawn)	-7.93% (inactive)

Structure (SMILES)	inhibition
NS(=O)(=O)c1ccc2nc(NC(=O)CS(=O)(=O)c3ccc(F)cc3)sc2c1	3.77% (inactive)
CC(C)C1C2=C(CC(C)(C)CC2=O)ON1c1ccccc1 (stereo not drawn)	14.7% (inactive)
CCCn1c(O)c(CN2CCCC(C)C2)c(C)c(C#N)c1=O (stereo not drawn)	11.7% (inactive)
CC(=O)Nc1ccc(S(=O)(=O)N2CCN(C(=O)c3ccccc3F)CC2)cc1	-16.7% (inactive)
Cc1cccn2c(=O)c(/C=C(\C#N)C(N)=O)c(N3CCCCCC3)nc12	-21.3% (inactive)
O=P(c1ccc2c(c1)OCCO2)(N1CCOCC1)N1CCOCC1	1.28% (inactive)
Cc1ccc(N(Cc2ccc(C(=O)Nc3ccccc3C(=O)NCc3ccco3)cc2)S(C)(=O)=O)cc1C	-0.75% (inactive)
Cn1c(SCc2nc3ccccc3s2)nnc1-c1ccc2c(c1)OCO2	-3.99% (inactive)
CCN(CC)Cc1c(C(=O)N/N=C/c2cccc(OCc3ccc(F)cc3)c2)nnn1-c1nonc1N	-0.16% (inactive)
O=C(Nc1ccccc1)N1CCN(C2c3ccccc3-c3ccccc32)CC1	-3.43% (inactive)
O=C(CN1C(=O)NC2(CCCCCC2)C1=O)NCc1ccc(F)cc1	13.2% (inactive)
CC1CCN(C(=O)COC(=O)c2cc(=O)[nH]c3ccccc23)CC1	-3.58% (inactive)
CC(C)(C)c1cnnn1-c1ccc([N+](=O)[O-])cc1	-1.38% (inactive)
CC(=O)Nc1ccc(NC(=O)CN2C(=O)COc3ccc(S(=O)(=O)N4CCCCC4)cc32)cc1	-9.58% (inactive)
O=C(NCc1ccco1)c1cc2sccc2n1Cc1ccc(F)cc1	1.12% (inactive)
O=C(CSc1nnc(-c2ccncc2)n1C1CCCCC1)Nc1ccccc1	0.57% (inactive)
CCOc1ccc(C(C)=O)cc1COC(=O)CN1C(=O)NC2(CCCC2)C1=O	3.04% (inactive)
COc1ccc(-c2nnc(-c3ccc4ccccc4c3)o2)cc1	5.64% (inactive)
COc1ccc(C(C)(C)C)cc1NC(=O)CCN1C(=O)C2CCCCC2C1=O (stereo not drawn)	4.94% (inactive)
O=C(Cc1cccs1)Nc1nnc(SCc2ccc(F)cc2)s1	0.35% (inactive)
CN(CCCC(=O)Nc1nccs1)S(=O)(=O)c1ccc(Cl)cc1	-5.07% (inactive)
